Measured values taken from PMC4174307 (Nature, 2014).

Experiments:
P2Y12R (WT) [1] = target: T1, P2Y12R (WT) (Homo sapiens, UniProt Q9H244); assay: [3H]2MeSADP displacement, membranes; type: binding
P2Y12R (WT) [2] = target: T2, P2Y12R (WT) (Homo sapiens, UniProt Q9H244, D294N); assay: [3H]2MeSADP displacement, membranes; type: binding
P2Y12R (WT) [3] = target: P2Y12R (WT) (Homo sapiens, UniProt Q9H244, S156A); assay: saturation radioligand binding, membranes
Procedure, shortened: (§1)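 Human P2Y12R (wild type or single alanine mutants) in pcDNA3.0, transiently transfected into COS7 cells and harvested 48 h later. Membranes: 1,000g spin, then 20,000g pellet for 60 min, stored at −80 °C. [3H]2MeSADP (3.5 Ci mmol−1, 0.4–46 nM) was incubated with 5 μg membrane protein in Tris-HCl with 10 mM MgCl2. Nonspecific binding was defined with 10 μM P2Y12R antagonist. Bound ligand was separated by filtration, washed with cold buffer and counted by scintillation. Kd is mean ± s.e.m., 3–6 independent experiments in duplicate.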

P2Y12R (WT) [4] = target: T1, P2Y12R (WT); assay: saturation radioligand binding, membranes
Procedure, shortened: as §1

P2Y12R (WT) [5] = target: T2, P2Y12R (WT); assay: saturation radioligand binding, membranes
Procedure, shortened: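 Receptor construct carrying the D294N mutation, with BRIL fused into ICL3, expressed in Sf9 cells. Membranes were prepared by homogenization, a 1,000g spin, then a 20,000g 60 min pellet. Saturation binding used [3H]2MeSADP (3.5 Ci mmol−1, 0.4–46 nM), 5 μg membrane protein, in Tris-HCl with 10 mM MgCl2. Nonspecific binding was defined with 10 μM P2Y12R antagonist. Filtration was followed by scintillation counting. Kd from independent experiments in duplicate.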

P2Y12R (WT) [6] = target: P2Y12R (WT) (Homo sapiens, UniProt Q9H244, N159A); assay: saturation radioligand binding, membranes
P2Y12R (WT) (Homo sapiens, UniProt Q9H244, N159A), sequence (Q9H244 whole entry N159A): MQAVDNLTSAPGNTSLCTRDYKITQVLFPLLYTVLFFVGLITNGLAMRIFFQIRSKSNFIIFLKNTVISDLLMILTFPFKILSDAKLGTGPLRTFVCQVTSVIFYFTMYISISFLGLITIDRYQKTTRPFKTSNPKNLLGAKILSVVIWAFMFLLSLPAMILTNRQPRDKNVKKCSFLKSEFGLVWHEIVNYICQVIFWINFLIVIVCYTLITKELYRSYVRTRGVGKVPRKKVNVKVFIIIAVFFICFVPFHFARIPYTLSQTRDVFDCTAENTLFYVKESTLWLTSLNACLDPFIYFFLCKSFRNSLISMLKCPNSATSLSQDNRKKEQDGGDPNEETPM
Procedure, shortened: as §1

T1 sequence (Q9H244 whole entry): as the sequence (Q9H244 whole entry N159A) above, with A159N counted along it
T2 sequence (Q9H244 whole entry D294N): as the sequence (Q9H244 whole entry N159A) above, with A159N, D294N counted along it
P2Y12R (WT) (Homo sapiens, UniProt Q9H244, S156A), sequence (Q9H244 whole entry S156A): as the sequence (Q9H244 whole entry N159A) above, with S156A, A159N counted along it

## CCOC(=O)c1cc(C#N)c(N2CCC(C(=O)NS(=O)(=O)Cc3ccccc3)CC2)nc1C [AZD1283, Ethyl 6-(4-((benzylsulphonyl)carbamoyl)piperidin-1-yl)-5-cyano-2-methylnicotinate]
P2Y12R (WT) [1]
  Ki: 31.5 ± 11.9 nM

## CCCSc1nc(N[C@@H]2C[C@H]2c2ccc(F)c(F)c2)c2nnn([C@@H]3C[C@H](OCCO)[C@@H](O)[C@H]3O)c2n1 [Ticagrelor]
P2Y12R (WT) [2]
  Ki: 424 ± 193 nM
P2Y12R (WT) [1]
  Ki: 454 ± 110 nM

## Nc1ncnc2c1ncn2[C@@H]1O[C@H](COP(=O)(O)OP(=O)(O)O)[C@@H](O)[C@H]1O [ADP]
P2Y12R (WT) [2]
  Ki: 169 ± 81 nM
P2Y12R (WT) [1]
  Ki: 332 ± 35 nM

## CSc1nc(N)c2ncn([C@@H]3O[C@H](COP(=O)(O)OP(=O)(O)OP(=O)(O)O)[C@@H](O)[C@H]3O)c2n1 [2MeSATP]
P2Y12R (WT) [2]
  Ki: 82.4 ± 28.5 nM
P2Y12R (WT) [1]
  Ki: 119 ± 19.8 nM

## Nc1c(S(=O)(=O)O)cc(Nc2ccc(Nc3ccccc3)c(S(=O)(=O)O)c2)c2c1C(=O)c1ccccc1C2=O [PSB-0739]
P2Y12R (WT) [2]
  Ki: 72.8 ± 16.7 nM
P2Y12R (WT) [1]
  Ki: 275 ± 58 nM

## CSc1nc(N)c2ncn([C@@H]3O[C@H](COP(=O)(O)OP(=O)(O)O)[C@@H](O)[C@H]3O)c2n1 [2MeSADP, 2-methylthio-adenosine 5′-diphosphate]
P2Y12R (WT) [3]
  Kd: 5.66 ± 0.72 nM
P2Y12R (WT) [2]
  Ki: 80.8 ± 16.8 nM
P2Y12R (WT) [4]
  Kd: 4.25 ± 0.87 nM
P2Y12R (WT) [5]
  Kd: 33.6 ± 10.2 nM
P2Y12R (WT) [6]
  Kd: 6.39 ± 0.94 nM
P2Y12R (WT) [1]
  Ki: 120 ± 7.3 nM
